Converted amounts (≈) assume the structure as drawn.
Experiments:
Plasmodium falciparum [1] = assay: Inhibition of Plasmodium falciparum D6 (Sierra Leone) by [3H]hypoxanthine uptake; type: functional, organism-based
[2] = Potency to inhibit Indochina(W-2) clone relative to artemisinin.; type: functional
Summary of the method: (§1)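 Ratio of artemisinin IC50 to test-compound IC50, both measured in the same [3H]hypoxanthine microdilution assay against the named clone. Parasites were at 0.5% parasitemia and 1% hematocrit, exposed for 24 h at 37 °C under low oxygen, then labelled for 18–20 h. IC50s came from a four-parameter logistic fit of duplicate wells.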

[3] = Potency to inhibit African Sierra Leone(D-6) clone relative to artemisinin.; type: functional; summary of the method: as §1
Plasmodium falciparum [4] = assay: Parasite viability index for Plasmodium falciparum Indochina W2 by [3H]hypoxanthine uptake; type: functional, organism-based

SMILES	IC50 (Plasmodium falciparum [1])	Relative potency [2]	Relative potency [3]	IC50 (Plasmodium falciparum [4])
CO[C@H]1O[C@]2(C)CC[C@H]3CCC[C@@H](CCOC(=O)N(c4ccccc4)c4ccccc4)[C@]31OO2	0.9 ng/mL (≈ 1.92 nM)	> 7	4.3	< 0.2 ng/mL
CCOP(=O)(OCC)OCC[C@@H]1CCC[C@@H]2CC[C@]3(C)OO[C@]21[C@@H](OC)O3	1.1 ng/mL (≈ 2.69 nM)	> 1.6	3.5	< 0.9 ng/mL
CO[C@H]1O[C@]2(C)CC[C@H]3CCC[C@@H](CCOC(=O)c4ccc(C(=O)OCCN(C)C)cc4)[C@]31OO2	12.6 ng/mL (≈ 25.6 nM)	0.4	0.3	3.3 ng/mL (≈ 6.71 nM)
CO[C@H]1O[C@]2(C)CC[C@H]3CCC[C@@H](CCOC(=O)N(C)C)[C@]31OO2	2.9 ng/mL (≈ 8.44 nM)	1.8	1.3	0.8 ng/mL (≈ 2.33 nM)
COC(=O)c1ccccc1S(=O)(=O)OCC[C@@H]1CCC[C@@H]2CC[C@]3(C)OO[C@]21[C@@H](OC)O3	11.3 ng/mL (≈ 24 nM)	0.1	0.3	13.2 ng/mL (≈ 28.1 nM)
C[C@@H]1CC[C@H]2[C@@H](C)C(=O)O[C@@H]3O[C@@]4(C)CC[C@@H]1[C@]32OO4 [ARTEMISININ]	3.9 ng/mL (≈ 13.8 nM)	1	1	1.4 ng/mL (≈ 4.96 nM)
CO[C@H]1O[C@]2(C)CC[C@H]3CCC[C@@H](CCOCc4c(C)noc4C)[C@]31OO2	7.6 ng/mL (≈ 19.9 nM)	2.8	0.5	0.5 ng/mL (≈ 1.31 nM)
CO[C@H]1O[C@]2(C)CC[C@H]3CCC[C@@H](CCOS(=O)(=O)c4cccc5c(N(C)C)cccc45)[C@]31OO2	16.3 ng/mL (≈ 32.2 nM)	1.2	0.2	1.2 ng/mL (≈ 2.37 nM)
CCN(CC)C(=O)c1ccc(C(=O)OCC[C@@H]2CCC[C@@H]3CC[C@]4(C)OO[C@]32[C@@H](OC)O4)cc1	< 1.4 ng/mL	> 1	> 2.8	< 1.4 ng/mL
CO[C@H]1O[C@]2(C)CC[C@H]3CCC[C@@H](CCOC(=O)CNC(=O)OC(C)(C)C)[C@]31OO2	3.5 ng/mL (≈ 8.15 nM)	0.6	1.1	2.5 ng/mL (≈ 5.82 nM)
COCC[C@@H]1CCC[C@@H]2CC[C@]3(C)OO[C@]21[C@@H](OC)O3	10.7 ng/mL (≈ 37.4 nM)	0.4	0.4	3.7 ng/mL (≈ 12.9 nM)
CO[C@H]1O[C@]2(C)CC[C@H]3CCC[C@@H](CCOS(=O)(=O)c4ccc(C)cc4)[C@]31OO2	5.6 ng/mL (≈ 13.1 nM)	0.7	0.7	1.9 ng/mL (≈ 4.45 nM)
COC(=O)c1ccc(C(=O)OCC[C@@H]2CCC[C@@H]3CC[C@]4(C)OO[C@]32[C@@H](OC)O4)cc1	> 1.2 ng/mL	> 1.2	> 3.3	< 1.2 ng/mL
CO[C@H]1O[C@]2(C)CC[C@H]3CCC[C@@H](CCOCc4ccccc4)[C@]31OO2	5.4 ng/mL (≈ 14.9 nM)	3.5	0.7	0.4 ng/mL (≈ 1.1 nM)
C=CCOCC[C@@H]1CCC[C@@H]2CC[C@]3(C)OO[C@]21[C@@H](OC)O3	5.5 ng/mL (≈ 17.6 nM)	2.3	0.7	0.6 ng/mL (≈ 1.92 nM)
CO[C@H]1O[C@]2(C)CC[C@H]3CCC[C@@H](CCOC(=O)c4ccc(C(=O)O)cc4)[C@]31OO2	63.3 ng/mL (≈ 151 nM)	0.1	0.1	15.7 ng/mL (≈ 37.3 nM)
CO[C@H]1O[C@]2(C)CC[C@H]3CCC[C@@H](CCOC(=O)c4ccccc4)[C@]31OO2	29.5 ng/mL (≈ 78.4 nM)	0.2	0.1	8.2 ng/mL (≈ 21.8 nM)
CCN(CC)C(=O)OCC[C@@H]1CCC[C@@H]2CC[C@]3(C)OO[C@]21[C@@H](OC)O3	1.7 ng/mL (≈ 4.58 nM)	> 3.5	2.3	< 0.4 ng/mL

— ChEMBL document CHEMBL1125468, “Extraordinarily potent antimalarial compounds: new, structurally simple, easily synthesized, tricyclic 1,2,4-trioxanes” (J Med Chem, 1992)
